Laboratory results: article PMC6044901 (ACS Omega, 2018)
Each block holds one molecule with its values, some of them ahead of it.

Tests used:
[1] = iv; cited from earlier work
[2] = PK after sc injection in mice; format: in vivo; settings: male, Crl:CD1 (ICR), mouse, plasma, 100 nmol/kg
Summary of the method: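 Male ICR mice, 6 weeks old, n = 3, given a single sc injection: test compound at 100 or 300 nmol/kg, or liraglutide at 100 nmol/kg. Tail-vein plasma sampled at 0–144 h (0, 12, 24, 48, 72, 96, 120, 144 h) and stored at −80 °C. Active GLP-1 ELISA with a four-parameter logistic fit. Bioavailability from sc and iv dosing run in parallel.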

[3] = PK after iv injection in mice; format: in vivo; settings: iv 1 mg/kg, GLP-1 ELISA, T1/2 elim unavailable
Summary of the method: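 Male ICR mice, 6 weeks old, n = 3, given a single iv injection: 1 mg/kg as GLP-1 peptide-equivalent weight for screening, or 300 nmol/kg. Tail-vein blood taken at 0, 12, 24, 48, 72, 96, 120 and 144 h; plasma stored at −80 °C. Active GLP-1 ELISA with a four-parameter logistic standard curve. Half-life computed; mean of three measurements.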

[4] = nonhuman primate; cited from earlier work

Molecule: Glucagon-like peptide-1 [GLP-1]
half-life (T1/2 elim) injected intravenously [1]: ≤ 2 min

MRT [2]: 15.5 h | plasma immunoreactive GLP-1 level at 48 h after iv injection [3]: below the detection limit
Molecule: CCCCCCCCCCCCCCCC(=O)N[C@@H](CCC(=O)NCCCC[C@H](NC(=O)[C@H](C)NC(=O)[C@H](C)NC(=O)[C@H](CCC(N)=O)NC(=O)CNC(=O)[C@H](CCC(=O)O)NC(=O)[C@H](CC(C)C)NC(=O)[C@H](Cc1ccc(O)cc1)NC(=O)[C@H](CO)NC(=O)[C@H](CO)NC(=O)[C@@H](NC(=O)[C@H](CC(=O)O)NC(=O)[C@H](CO)NC(=O)[C@@H](NC(=O)[C@H](Cc1ccccc1)NC(=O)[C@@H](NC(=O)CNC(=O)[C@H](CCC(=O)O)NC(=O)[C@H](C)NC(=O)[C@@H](N)Cc1cnc[nH]1)[C@@H](C)O)[C@@H](C)O)C(C)C)C(=O)N[C@@H](CCC(=O)O)C(=O)N[C@@H](Cc1ccccc1)C(=O)N[C@H](C(=O)N[C@@H](C)C(=O)N[C@@H](Cc1c[nH]c2ccccc12)C(=O)N[C@@H](CC(C)C)C(=O)N[C@H](C(=O)N[C@@H](CCCNC(=N)N)C(=O)NCC(=O)N[C@@H](CCCNC(=N)N)C(=O)NCC(=O)O)C(C)C)[C@@H](C)CC)C(=O)O [liraglutide, reference compound]

B1: 99 kDa HPN-conjugated G-CSF: 99 kDa heparosan-conjugated G-CSF, ref 39 (conjugate, UniProt P09919 31-207, looked up)
Granulocyte …: TPLGPASSLPQSFLLKCLEQVRKIQGDGAALQEKLVSECATYKLCHPEELVLLGHSLGIPWAPLSSCPSQALQLAGCLSQLHSGLFLYQGLLQALEGISPELGPTLDTLQLDVADFATTIWQQMEELGMAPALQPTQGAMPAFASAFQRRAGGVLVASHLQSFLEVSYRVLRHLAQP
modifications: 99 kDa heparosan conjugate
T1/2 elim [4]: 190 h
